Reference: ChEMBL document CHEMBL3046508, “Factors affecting the production of Trichoderma harzianum secondary metabolites during the interaction with different plant pathogens” (2009)
Calls of active or inactive are those of the source. The calls are words filed in the database; no cut-off is given here.

How the values were obtained:
Phytophthora cinnamomi [1] = experiment: Antifungal activity against Phytophthora cinnamomi assessed as growth inhibition at 1 to 100 ug/plug; type: functional
Plenodomus lingam [2] = experiment: Antifungal activity against Leptosphaeria maculans isolate UWA P11 assessed as growth inhibition at 1 to 100 ug/plug; type: functional
Phytophthora cinnamomi [3] = experiment: Antifungal activity against Phytophthora cinnamomi assessed as growth inhibition at 0.01 to 200 ug/plug; type: functional, organism-based
Summary of the method: (§1)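 Plugs cut from actively growing colony margins (L. maculans UWA P11 grown on V8 agar; B. cinerea and P. cinnamomi kept on PDA) were placed centrally on one-fifth strength PDA plates. Purified compound dissolved in filter-sterilized EtOAc was applied on top of each plug and the solvent evaporated; a solvent-only control was included. Colony diameter (mm) was measured daily. Three replicates per treatment; experiment run twice.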

Botrytis cinerea [4] = experiment: Antifungal activity against Botryotinia fuckeliana assessed as growth inhibition at 0.01 to 200 ug/plug; type: functional, organism-based; summary of the method: as §1
Plenodomus lingam [5] = experiment: Antifungal activity against Leptosphaeria maculans isolate UWA P11 assessed as growth inhibition at 0.01 to 200 ug/plug; type: functional, organism-based; summary of the method: as §1
Phytophthora cinnamomi [6] = experiment: Antifungal activity against Phytophthora cinnamomi assessed as growth inhibition at 100 ug/plug; type: functional, organism-based; summary of the method: as §1
Plenodomus lingam [7] = experiment: Antifungal activity against Leptosphaeria maculans isolate UWA P11 assessed as growth inhibition at 100 ug/plug; type: functional, organism-based; summary of the method: as §1
Botrytis cinerea [8] = experiment: Antifungal activity against Botryotinia fuckeliana assessed as growth inhibition at 1 to 10 ug/plug; type: functional, organism-based; summary of the method: as §1
Phytophthora cinnamomi [9] = experiment: Antifungal activity against Phytophthora cinnamomi assessed as growth inhibition at 1 to 10 ug/plug; type: functional, organism-based; summary of the method: as §1
Phytophthora cinnamomi [10] = experiment: Antifungal activity against Phytophthora cinnamomi assessed as growth inhibition at 200 ug/plug; type: functional; summary of the method: as §1
Plenodomus lingam [11] = experiment: Antifungal activity against Leptosphaeria maculans isolate UWA P11 assessed as growth inhibition at 200 ug/plug; type: functional; summary of the method: as §1
Botrytis cinerea [12] = experiment: Antifungal activity against Botryotinia fuckeliana assessed as growth inhibition at 200 ug/plug; type: functional; summary of the method: as §1

C/C=C/CC(C)C(=O)c1c(O)c(OC)c(OC)[nH]c1=O (stereo not given) [HARZIANOPYRIDONE]
growth inhibition (GI) (Phytophthora cinnamomi [1]): 100% | growth inhibition (GI) (Plenodomus lingam [2]): 100%

Cc1cc(O)c2c(c1)C(=O)c1cccc(O)c1C2=O
growth inhibition (GI) (Phytophthora cinnamomi [3]): inactive | growth inhibition (GI) (Botrytis cinerea [4]): inactive | growth inhibition (GI) (Plenodomus lingam [5]): inactive

C/C=C/C=C/CC1=C(CC(C)=O)C(=O)OC1
growth inhibition (GI) (Phytophthora cinnamomi [6]): Active | growth inhibition (GI) (Plenodomus lingam [7]): Active

Cc1cc(O)c2c(c1)C(=O)c1ccccc1C2=O
growth inhibition (GI) (Phytophthora cinnamomi [3]): inactive | growth inhibition (GI) (Botrytis cinerea [4]): inactive | growth inhibition (GI) (Plenodomus lingam [5]): inactive

C/C=C/C=C/C1=CC2=CC(=O)[C@](C)(OC(=O)[C@H](C)O)C(=O)C2=CO1
growth inhibition (GI) (Botrytis cinerea [8]): Active | growth inhibition (GI) (Phytophthora cinnamomi [9]): Active

C/C=C/C=C/CC1=C(CC(C)O)C(=O)OC1 (stereo not given) [HARZIANOLIDE]
growth inhibition (GI) (Phytophthora cinnamomi [10]): <25% | growth inhibition (GI) (Plenodomus lingam [11]): <25% | growth inhibition (GI) (Botrytis cinerea [12]): <25%
